What was measured:
[1] = molecular target: T1, Gonadotropin-releasing hormone receptor (Homo sapiens, UniProt P30968); experiment: Binding affinity towards human gonadotropin-releasing hormone receptor
T1 sequence (P30968 whole entry): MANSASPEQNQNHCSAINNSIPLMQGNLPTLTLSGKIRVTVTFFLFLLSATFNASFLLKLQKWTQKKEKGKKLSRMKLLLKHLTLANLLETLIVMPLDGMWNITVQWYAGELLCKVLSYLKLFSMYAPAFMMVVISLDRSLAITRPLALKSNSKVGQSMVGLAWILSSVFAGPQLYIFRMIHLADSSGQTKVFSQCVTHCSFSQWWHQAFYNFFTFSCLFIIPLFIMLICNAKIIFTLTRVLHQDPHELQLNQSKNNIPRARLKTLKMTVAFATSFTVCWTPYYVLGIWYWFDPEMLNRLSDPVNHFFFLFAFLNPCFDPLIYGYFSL
Outline: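 Cloned human GnRH receptor stably expressed in HEK293 cells, binding measured in a 96-well filtration format. Results expressed as Ki. Key compounds were run in 3–8 independent experiments.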

[2] = molecular target: T2, Gonadotropin-releasing hormone receptor (Rattus norvegicus, UniProt P30969); experiment: Binding affinity towards rat Gonadotropin-releasing hormone receptor
T2 sequence (P30969 whole entry): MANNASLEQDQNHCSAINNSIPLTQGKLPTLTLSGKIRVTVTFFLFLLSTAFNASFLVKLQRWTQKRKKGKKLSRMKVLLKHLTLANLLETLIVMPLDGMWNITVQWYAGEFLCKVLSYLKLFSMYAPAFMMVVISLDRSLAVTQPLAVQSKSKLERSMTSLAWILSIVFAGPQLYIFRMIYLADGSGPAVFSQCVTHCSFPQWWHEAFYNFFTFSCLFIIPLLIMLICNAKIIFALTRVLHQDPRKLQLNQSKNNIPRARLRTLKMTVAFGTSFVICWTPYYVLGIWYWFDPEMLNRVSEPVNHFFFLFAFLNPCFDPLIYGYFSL

[3] = pKa value was determined; assay type: physicochemical
[4] = Partition coefficient (logP); assay type: physicochemical; conditions: octanol/water

Row | SMILES | Ki [1] [nM] | other results
1 | CN(CCc1ccccc1)Cc1c(-c2ccc([N+](=O)[O-])cc2)sc2c1c(=O)n(-c1ccccc1)c(=O)n2Cc1c(F)cccc1F | 170 | 
2 | Cc1cc(-c2c(OCC[C@@H]3CCN3)c3cc(C(=O)Nc4ccncn4)c(Cl)cc3[nH]c2=O)cc(C)c1C |  | IC50 [2]: 4 nM
3 | CN(Cc1ccccc1)Cc1c(-c2ccc(NC(=O)C(F)(F)F)cc2)sc2c1c(=O)n(-c1ccccc1)c(=O)n2Cc1c(F)cccc1F | 16 | 
4 | CN(C)Cc1c(-c2ccc([N+](=O)[O-])cc2)sc2c1c(=O)n(-c1ccccc1)c(=O)n2Cc1c(F)cccc1F | 640 | 
5 | CN(Cc1ccccc1)Cc1c(-c2ccc([N+](=O)[O-])cc2)sc2c1c(=O)n(-c1ccccc1)c(=O)n2Cc1c(F)cccc1F | 180 | 
6 | CC(C)C(=O)Nc1ccc(-c2sc3c(c2CN(C)Cc2ccccc2)c(=O)n(-c2ccccc2)c(=O)n3Cc2c(F)cccc2F)cc1 | 2.9 | 
7 | CC(C)Nc1ccc(-c2sc3c(c2CN(C)Cc2ccccc2)c(=O)n(-c2ccccc2)c(=O)n3Cc2c(F)cccc2F)cc1 | 88 | 
8 | CN(Cc1ccccc1)Cc1c(-c2ccc(N(C)C)cc2)sc2c1c(=O)n(-c1ccccc1)c(=O)n2Cc1c(F)cccc1F | 61 | 
9 | CN(Cc1ccccn1)Cc1c(-c2ccc([N+](=O)[O-])cc2)sc2c1c(=O)n(-c1ccccc1)c(=O)n2Cc1c(F)cccc1F | 9 | 
10 | CN(Cc1ccccc1)Cc1c(-c2ccc(N)cc2)sc2c1c(=O)n(-c1ccccc1)c(=O)n2Cc1c(F)cccc1F | 36 | 
11 | O=c1c2c(CN3CCNCC3)c(-c3ccc([N+](=O)[O-])cc3)sc2n(Cc2c(F)cccc2F)c(=O)n1-c1ccccc1 | 460 | 
12 | CC(=O)Nc1ccc(-c2sc3c(c2CN(C)Cc2ccccc2)c(=O)n(-c2ccccc2)c(=O)n3Cc2c(F)cccc2F)cc1 | 4.1 | 
13 | CCNc1ccc(-c2sc3c(c2CN(C)Cc2ccccc2)c(=O)n(-c2ccccc2)c(=O)n3Cc2c(F)cccc2F)cc1 | 11 | 
14 | CN(Cc1ccccc1)Cc1c(-c2ccc(NC(=O)CN)cc2)sc2c1c(=O)n(-c1ccccc1)c(=O)n2Cc1c(F)cccc1F | 150 | 
15 | CN(Cc1ccccc1)Cc1c(-c2ccc(NC(=O)CCCN)cc2)sc2c1c(=O)n(-c1ccccc1)c(=O)n2Cc1c(F)cccc1F | 300 | 
16 | CC(C)CNc1ccc(-c2sc3c(c2CN(C)Cc2ccccc2)c(=O)n(-c2ccccc2)c(=O)n3Cc2c(F)cccc2F)cc1 | 17 | 
17 | C[C@H](N)C(=O)Nc1ccc(-c2sc3c(c2CN(C)Cc2ccccc2)c(=O)n(-c2ccccc2)c(=O)n3Cc2c(F)cccc2F)cc1 | 43 | 
18 | CCN(CC)CCN(C)Cc1c(-c2ccc([N+](=O)[O-])cc2)sc2c1c(=O)n(-c1ccccc1)c(=O)n2Cc1c(F)cccc1F | 76 | 
19 | CCCCN(C)Cc1c(-c2ccc([N+](=O)[O-])cc2)sc2c1c(=O)n(-c1ccccc1)c(=O)n2Cc1c(F)cccc1F | 270 | 
20 | CN(CCc1ccccn1)Cc1c(-c2ccc([N+](=O)[O-])cc2)sc2c1c(=O)n(-c1ccccc1)c(=O)n2Cc1c(F)cccc1F | 0.6 | 
21 | COCCN(C)Cc1c(-c2ccc([N+](=O)[O-])cc2)sc2c1c(=O)n(-c1ccccc1)c(=O)n2Cc1c(F)cccc1F | 170 | 
22 | CN(Cc1ccccc1)Cc1c(-c2ccc(NC(=O)CCN)cc2)sc2c1c(=O)n(-c1ccccc1)c(=O)n2Cc1c(F)cccc1F | 360 | 
23 | CC(C)CC(N)C(=O)Nc1ccc(-c2sc3c(c2CN(C)Cc2ccccc2)c(=O)n(-c2ccccc2)c(=O)n3Cc2c(F)cccc2F)cc1 (single isomer, unassigned) | 58 | 
24 | CONC(=O)Nc1ccc(-c2sc3c(c2CN(C)Cc2ccccc2)c(=O)n(-c2ccccc2)c(=O)n3Cc2c(F)cccc2F)cc1 [SUFUGOLIX] |  | pKa [3]: 5; logP [4]: 6.5

— ChEMBL document CHEMBL1136304, “Synthesis and structure-activity relationships of thieno[2,3-d]pyrimidine-2,4-dione derivatives as potent GnRH receptor antagonists” (Bioorg Med Chem Lett, 2003)
